Laboratory results as given in ChEMBL document CHEMBL5058577, “EUbOPEN Chemogenomics Library 2 (Multiplex)” (2022).

System: U2OS
Assay: Multiplex assay against U2OS
Type: toxicity, cell-based
Details: human
Outline: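 Live cells were stained at seeding with Hoechst33342, BioTracker Green Microtubule Cytoskeleton Dye, MitoTracker Red and Annexin V Alexa Fluor 680. Following compound addition, they were imaged on a CQ1 microscope at 37°C and 5% CO2 and gated by CellPathfinder machine learning into Hoechst high-intensity objects or normal cells, with normal cells split into healthy, pyknosed or fragmented nuclei and pyknosed cells into mitotic or apoptotic. Tubulin, mitochondrial-mass and membrane-permeability phenotypes are per cents of healthy-nucleus cells.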

[1] = 12 h, 1 µM, compound concentration 1 uM, replicate 1
[2] = 12 h, 1 µM, compound concentration 1 uM, replicate 2
[3] = 12 h, 10 µM, compound concentration 10 uM, replicate 1
[4] = 12 h, 10 µM, compound concentration 10 uM, replicate 2
[5] = 24 h, 1 µM, compound concentration 1 uM, replicate 1
[6] = 24 h, 1 µM, compound concentration 1 uM, replicate 2
[7] = 24 h, 10 µM, compound concentration 10 uM, replicate 1
[8] = 24 h, 10 µM, compound concentration 10 uM, replicate 2
[9] = 48 h, 1 µM, compound concentration 1 uM, replicate 1
[10] = 48 h, 1 µM, compound concentration 1 uM, replicate 2
[11] = 48 h, 10 µM, compound concentration 10 uM, replicate 1
[12] = 48 h, 10 µM, compound concentration 10 uM, replicate 2

CC(C)(O)C(=O)N1CCN(c2ccc(C(F)(F)F)c(C3=C(c4c[nH]c5ccccc45)C(=O)NC3=O)c2)CC1
Population Apoptotic (%) [1]: 88% | Population Fragmented Nuclei (%) [1]: 29% | Population Healthy Nuclei (%) [1]: 63% | Population Hoechst High Intensity Objects (%) [1]: 3% | Population Membrane Permeable-Phenotype (%) [1]: 5% | Population Mitochondria Different-Phenotype (%) [1]: 2% | Population Mitotic Cells (%) [1]: 11% | Population Normal (%) [1]: 96% | Population Pyknosed Nuclei (%) [1]: 7% | Population Tubulin-Different-Phenotype (%) [1]: 3% | Total Cell Count [1]: 238 | Population Apoptotic (%) [2]: 92% | Population Fragmented Nuclei (%) [2]: 14% | Population Healthy Nuclei (%) [2]: 75% | Population Hoechst High Intensity Objects (%) [2]: 1% | Population Membrane Permeable-Phenotype (%) [2]: 4% | Population Mitochondria Different-Phenotype (%) [2]: 4% | Population Mitotic Cells (%) [2]: 7% | Population Normal (%) [2]: 98% | Population Pyknosed Nuclei (%) [2]: 9% | Total Cell Count [2]: 134 | Population Apoptotic (%) [3]: 76% | Population Fragmented Nuclei (%) [3]: 37% | Population Healthy Nuclei (%) [3]: 46% | Population Hoechst High Intensity Objects (%) [3]: 6% | Population Membrane Permeable-Phenotype (%) [3]: 39% | Population Mitochondria Different-Phenotype (%) [3]: 23% | Population Mitotic Cells (%) [3]: 24% | Population Normal (%) [3]: 93% | Population Pyknosed Nuclei (%) [3]: 16% | Population Tubulin-Different-Phenotype (%) [3]: 30% | Total Cell Count [3]: 166 | Population Apoptotic (%) [4]: 50% | Population Fragmented Nuclei (%) [4]: 6% | Population Healthy Nuclei (%) [4]: 77% | Population Hoechst High Intensity Objects (%) [4]: 1% | Population Membrane Permeable-Phenotype (%) [4]: 14% | Population Mitochondria Different-Phenotype (%) [4]: 14% | Population Mitotic Cells (%) [4]: 50% | Population Normal (%) [4]: 98% | Population Tubulin-Different-Phenotype (%) [4]: 15% | Total Cell Count [4]: 148 | Population Apoptotic (%) [5]: 89% | Population Fragmented Nuclei (%) [5]: 27% | Population Healthy Nuclei (%) [5]: 61% | Population Hoechst High Intensity Objects (%) [5]: 3% | Population Membrane Permeable-Phenotype (%) [5]: 7% | Population Mitochondria Different-Phenotype (%) [5]: 3% | Population Mitotic Cells (%) [5]: 10% | Population Normal (%) [5]: 96% | Population Pyknosed Nuclei (%) [5]: 11% | Population Tubulin-Different-Phenotype (%) [5]: 5% | Total Cell Count [5]: 263 | Population Apoptotic (%) [6]: 82% | Population Fragmented Nuclei (%) [6]: 22% | Population Healthy Nuclei (%) [6]: 67% | Population Hoechst High Intensity Objects (%) [6]: 0% | Population Membrane Permeable-Phenotype (%) [6]: 4% | Population Mitochondria Different-Phenotype (%) [6]: 2% | Population Mitotic Cells (%) [6]: 17% | Population Normal (%) [6]: 100% | Population Pyknosed Nuclei (%) [6]: 9% | Population Tubulin-Different-Phenotype (%) [6]: 2% | Total Cell Count [6]: 172 | Population Apoptotic (%) [7]: 87% | Population Fragmented Nuclei (%) [7]: 48% | Population Healthy Nuclei (%) [7]: 27% | Population Hoechst High Intensity Objects (%) [7]: 6% | Population Membrane Permeable-Phenotype (%) [7]: 11% | Population Mitochondria Different-Phenotype (%) [7]: 34% | Population Mitotic Cells (%) [7]: 12% | Population Normal (%) [7]: 93% | Population Pyknosed Nuclei (%) [7]: 24% | Population Tubulin-Different-Phenotype (%) [7]: 15% | Total Cell Count [7]: 172 | Population Apoptotic (%) [8]: 70% | Population Fragmented Nuclei (%) [8]: 16% | Population Healthy Nuclei (%) [8]: 53% | Population Hoechst High Intensity Objects (%) [8]: 2% | Population Membrane Permeable-Phenotype (%) [8]: 15% | Population Mitochondria Different-Phenotype (%) [8]: 24% | Population Mitotic Cells (%) [8]: 29% | Population Normal (%) [8]: 97% | Population Pyknosed Nuclei (%) [8]: 29% | Population Tubulin-Different-Phenotype (%) [8]: 11% | Total Cell Count [8]: 152 | Population Apoptotic (%) [9]: 95% | Population Fragmented Nuclei (%) [9]: 21% | Population Healthy Nuclei (%) [9]: 65% | Population Hoechst High Intensity Objects (%) [9]: 3% | Population Membrane Permeable-Phenotype (%) [9]: 6% | Population Mitochondria Different-Phenotype (%) [9]: 4% | Population Mitotic Cells (%) [9]: 4% | Population Normal (%) [9]: 96% | Population Pyknosed Nuclei (%) [9]: 12% | Population Tubulin-Different-Phenotype (%) [9]: 5% | Total Cell Count [9]: 377 | Population Apoptotic (%) [10]: 85% | Population Fragmented Nuclei (%) [10]: 17% | Population Healthy Nuclei (%) [10]: 73% | Population Hoechst High Intensity Objects (%) [10]: 1% | Population Membrane Permeable-Phenotype (%) [10]: 7% | Population Mitochondria Different-Phenotype (%) [10]: 3% | Population Mitotic Cells (%) [10]: 14% | Population Normal (%) [10]: 98% | Population Pyknosed Nuclei (%) [10]: 9% | Population Tubulin-Different-Phenotype (%) [10]: 2% | Total Cell Count [10]: 233 | Population Apoptotic (%) [11]: 95% | Population Fragmented Nuclei (%) [11]: 57% | Population Healthy Nuclei (%) [11]: 11% | Population Hoechst High Intensity Objects (%) [11]: 14% | Population Membrane Permeable-Phenotype (%) [11]: 27% | Population Mitochondria Different-Phenotype (%) [11]: 16% | Population Mitotic Cells (%) [11]: 4% | Population Normal (%) [11]: 85% | Population Pyknosed Nuclei (%) [11]: 30% | Population Tubulin-Different-Phenotype (%) [11]: 11% | Total Cell Count [11]: 177 | Population Apoptotic (%) [12]: 96% | Population Fragmented Nuclei (%) [12]: 31% | Population Healthy Nuclei (%) [12]: 27% | Population Hoechst High Intensity Objects (%) [12]: 7% | Population Membrane Permeable-Phenotype (%) [12]: 17% | Population Mitochondria Different-Phenotype (%) [12]: 14% | Population Mitotic Cells (%) [12]: 3% | Population Normal (%) [12]: 92% | Population Pyknosed Nuclei (%) [12]: 41% | Population Tubulin-Different-Phenotype (%) [12]: 17% | Total Cell Count [12]: 163
